Screens as filed in PubChem BioAssay.
Sampled rows, rich in hits. Any-hit rate of the full collection: about 1.8%.
STAT3 activator = STAT3 signaling activation; U3A cells, IL-6 STAT3-luciferase reporter, luminescence; 100% = signal with IL-6 EC80 alone; activation (% of control), % at 5.6 µM; 0.91% of 190,000 active;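 active means activation above the screen-wide mean of compound activation plus 3 SD, cut at about 130% in these data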;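 further: 0% = background luminescence of wells with medium and substrate only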
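Material: STAT3-luciferase reporter U3A cells. Controls: IL-6-treated wells, 100% activation. Read-out: % activation versus median of IL-6-stimulated wells. Probe or stimulus: IL-6 stimulus at 33 ng/mL final. Timing: compound 1 h, then IL-6 6 h at 37 °C. Signal: reporter luminescence signal.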
PERK inh = human PERK inhibition, primary cell-based screen | CHO PERK-DD fusion, SEAP luminescence translation reporter | inhibition, % at 5.6 µM | AID 1416 | Q9NZJ5 | 0.17% of 220,000 active;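 active means inhibition above the mean inhibition of all tested compounds plus 3 SD, set separately per screening campaign, cut at about 2.9% in these data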;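 further: PERK kinase domain activated by AP20187 dimerizer at 100 nM; 0% = DMSO with dimerizer and 100% = rapamycin at 8.4 µM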
STAT1 inh = reduces IFN-gamma driven STAT1 reporter signal; inhibition, % at 5.5 µM; 0.35% of 200,000 active; NIH 3T3 STAT1-luciferase reporter, luminescence; AID 920;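 active means inhibition above a set limit, the mean inhibition across all tested compounds plus 3 SD, cut at about 34% in these data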;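 further: 0% = IFN-gamma with DMSO and 100% = IFN-gamma with 300 µM nifuroxazide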
STAT3 inh-1 = inhibitors of IL-6 induced STAT3 signaling. U3A cells, IL-6 STAT3-luciferase reporter, luminescence; host cell line lacks STAT1. AID 862. 0.89% of 190,000 active. inhibition, % at 5.5 µM;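 active means inhibition above the mean inhibition across all screened compounds plus 3 SD, cut at about 44% in these data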;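 further: 0% = DMSO only wells and 100% = 100 µM nifuroxazide control wells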
STAT3 inh-2 = confirmation of STAT3 signaling inhibitors; inhibition, % at 5.7 µM; shares compounds with STAT3 inh-1; U3A cells, IL-6 STAT3 luciferase reporter, luminescence; cell line lacks STAT1; AID 1265; 45% of 1,200 active;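 active means inhibition above the hit cutoff computed for the primary STAT3 screen, cut at about 44% in these data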;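 further: 0% = IL-6 plus DMSO and 100% = IL-6 plus nifuroxazide control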
NFkB inh STAT3ct = NF-kappaB inhibition in STAT3 inhibitor counter-screen. HEK293T NF-kB luciferase reporter, TNF-alpha induced. inhibition, % at 5.7 µM. 36% of 1,200 active. shares compounds with STAT3 inh-1. AID 1308;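 active means inhibition above the mean of solvent-only control wells plus 3 SD, cutoff set per campaign, cut at about 13% in these data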;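 further: 0% = TNF-alpha with DMSO and 100% = TNF-alpha with MG high control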
STAT1 inh STAT3c = counter-screen for STAT3 inhibitors: STAT1 inhibition; shares compounds with STAT3 inh-1; NIH 3T3 STAT1-luciferase reporter, IFN-gamma induced, luminescence; inhibition, % at 5.7 µM; 27% of 1,200 active; AID 1317;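 active means inhibition above the mean plus 3 SD of solvent-only control wells, limit set per screening run, cut at about 16% in these data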;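 further: 0% = DMSO with IFN-gamma and 100% = nifuroxazide control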
* marks the source's active call; other numbers are inactive results.

For COc1ccc2oc(=O)c(/C(C)=N/NC(=O)c3ccncc3)cc2c1 the results were STAT3 activator 101.6, PERK inh -0.2, STAT1 inh -0.8 and STAT3 inh-1 -2.5.
Cc1cc(C(=O)CSc2nnc(N)s2)c(C)n1Cc1ccco1 was read as STAT3 activator 62.7, PERK inh -0.2, STAT1 inh 15.6, STAT3 inh-1 46.3*, STAT3 inh-2 7.0, NFkB inh STAT3ct -9.5 and STAT1 inh STAT3c -68.7.
Screening CCOc1ccc(NC(=O)c2cnsn2)cc1 returned STAT3 activator 59.7, PERK inh 0.4, STAT1 inh -23.9, STAT3 inh-1 48.7*, STAT3 inh-2 14.3, NFkB inh STAT3ct -26.1 and STAT1 inh STAT3c -46.1.
c1c2c(cc3sc(N4CCOCC4)nc13)OCCO2 was read as STAT3 activator 23.4, PERK inh -0.3, STAT1 inh 51.4* and STAT3 inh-1 88.8*.
Screening Cc1ccc(C(=O)n2c(=S)nc3ccccn32)cc1 returned STAT3 activator 62.0, PERK inh -0.2, STAT1 inh -54.9, STAT3 inh-1 49.6*, STAT3 inh-2 13.6, NFkB inh STAT3ct -31.3 and STAT1 inh STAT3c -179.6.
For Cc1ccc(NC(=O)COc2ccccc2[N+](=O)[O-])nc1 the results were STAT3 activator 59.9, PERK inh 1.1, STAT1 inh 4.9, STAT3 inh-1 50.7*, STAT3 inh-2 17.5, NFkB inh STAT3ct -24.9 and STAT1 inh STAT3c -94.8.
O=C(NCC1CCCO1)c1ccc2nc(N3CCCCC3)sc2c1 (stereo not given) was read as STAT3 activator 116.3, PERK inh -0.4, STAT1 inh -30.7 and STAT3 inh-1 -19.8.
Screening Cc1ccc(OCC(=O)Nc2ccc3c4c(cccc24)CC3)c(C)c1 returned STAT3 activator 92.7, PERK inh 1.3, STAT1 inh 0.9 and STAT3 inh-1 10.7.
`CC(=O)N1CCN(c2ccc(NC(=S)NC(=O)c3ccc(C)c([N+](=O)[O-])c3)cc2)CC1` gave PERK inh -1.7.
`COc1cccc(C=Nc2ccc3c(c2)OCCO3)c1O` gave STAT3 activator 62.6, PERK inh 0.5, STAT1 inh 0.0, STAT3 inh-1 49.0*, STAT3 inh-2 3.8, NFkB inh STAT3ct 2.8 and STAT1 inh STAT3c -13.2.
Screening c1ccc2c3c([nH]c2c1)C1(CCCCC1)NCC3 returned STAT3 activator 110.9, PERK inh 1.6, STAT1 inh 0.6 and STAT3 inh-1 -12.2.
COc1ccnc(NCc2cccnc2)c1C#N was read as STAT3 activator 100.1, PERK inh 0.5, STAT1 inh -6.7 and STAT3 inh-1 9.1.
Screening CCOc1ccc(OCc2ccc(C(=O)OCc3ccccn3)o2)cc1 returned STAT3 activator 65.4, PERK inh 0.4, STAT1 inh 9.0, STAT3 inh-1 45.7*, STAT3 inh-2 14.6, NFkB inh STAT3ct -20.4 and STAT1 inh STAT3c -19.3.
Screening CCC(=O)N1CCCc2cc(S(=O)(=O)N3CCN(c4ncccn4)CC3)ccc21 returned STAT3 activator 92.8, PERK inh 0.3, STAT1 inh 1.7 and STAT3 inh-1 16.9.
Cc1[nH]c2ccccc2c1Cc1n[nH]c(=S)n1C was read as STAT3 activator 104.3, PERK inh -0.4, STAT1 inh -8.4 and STAT3 inh-1 -1.4.
COCCN1C(=O)c2ccccc2C(C(=O)N2CCN(c3ccccc3)CC2)C1c1ccc(F)cc1 (stereo not given) was read as STAT3 activator 99.9, PERK inh -1.5, STAT1 inh -4.8 and STAT3 inh-1 5.8.
`CCCCNC(=O)N1CCN(Cc2ccc(F)cc2)CC1` gave STAT3 activator 109.4, PERK inh 1.7, STAT1 inh 0.3 and STAT3 inh-1 -3.0.
`CCn1cc(C(=O)N2CCc3ccccc32)c(=O)c2cc(S(=O)(=O)N(C)C3CCCCC3)ccc21` gave STAT3 activator 107.2, PERK inh -1.2, STAT1 inh 2.4 and STAT3 inh-1 -4.3.
For COc1ccc(Nc2nc(C(F)(F)F)nc(C)c2C#N)cc1 the results were STAT3 activator 101.2, PERK inh 1.1, STAT1 inh 3.6 and STAT3 inh-1 -2.9.
For CCOC(=O)c1[nH]c(C)c(C(=O)NCc2ccco2)c1C the results were STAT3 activator 93.3, PERK inh -0.1, STAT1 inh -3.4 and STAT3 inh-1 10.2.
Screening COc1cccc(-c2nc(N3CCC(C)CC3)c3ccccc3n2)c1O returned STAT3 activator 121.7, PERK inh 0.9, STAT1 inh 3.4 and STAT3 inh-1 -20.6.
Screening CCN(CC)c1ccc(NC(=O)CN2C(=O)CSc3ncccc32)c(C)c1 returned STAT3 activator 46.8, PERK inh -0.5, STAT1 inh 23.1, STAT3 inh-1 69.7*, STAT3 inh-2 55.6*, NFkB inh STAT3ct 12.4 and STAT1 inh STAT3c 13.5.
For COC1=C(N)C(=O)c2nc(-c3nc(C(=O)O)c(C)c(-c4ccc(OC)c(OC)c4O)c3N)ccc2C1=O the results were STAT3 activator 8.8, PERK inh 2.0, STAT1 inh 28.9, STAT3 inh-1 105.5*, STAT3 inh-2 103.2*, NFkB inh STAT3ct 97.4* and STAT1 inh STAT3c 85.3*.
Oc1ccc(-c2n[nH]c(=S)n2-c2ccc3c(c2)OCCO3)c(O)c1 was read as STAT3 activator 61.8, PERK inh -0.3, STAT1 inh 7.9, STAT3 inh-1 47.5*, STAT3 inh-2 43.5*, NFkB inh STAT3ct 10.7 and STAT1 inh STAT3c 0.7.
`COc1cc(/C=N/NS(=O)(=O)c2ccc(C)cc2)ccc1OCc1ccc(C(=O)O)cc1` gave STAT3 activator 55.9, PERK inh 2.9*, STAT1 inh 85.1* and STAT3 inh-1 54.1*.
For CCCCCC(=O)Nc1nc(C)c(-c2csc(Nc3cc(Cl)ccc3C)n2)s1 the results were STAT3 activator 111.0, PERK inh -0.9, STAT1 inh 12.2 and STAT3 inh-1 -4.7.
For CCOC(=O)c1ccc(COc2ccc(C(C)C)cc2)o1 the results were STAT3 activator 107.4, PERK inh 1.3, STAT1 inh -14.1 and STAT3 inh-1 -2.4.
For O/C(=C\c1ccc2ccccc2n1)c1ccc(O)cc1O the results were STAT3 activator 52.2, PERK inh 1.0, STAT1 inh 4.1, STAT3 inh-1 60.9*, STAT3 inh-2 28.5, NFkB inh STAT3ct -20.8 and STAT1 inh STAT3c -87.9.
Screening CCOC(=O)c1cc(-c2ccc3c(c2)OCCO3)n[nH]1 returned STAT3 activator 85.9, PERK inh 1.3, STAT1 inh -4.8 and STAT3 inh-1 18.7.
Screening Cn1c(N/N=C/c2cc3ccccc3nc2Cl)nc2ccccc21 returned STAT3 activator 56.0, PERK inh -0.8, STAT1 inh -1.5, STAT3 inh-1 53.2*, STAT3 inh-2 28.3, NFkB inh STAT3ct 24.6* and STAT1 inh STAT3c 10.1.
`CCN(CC)S(=O)(=O)c1cc(C(=O)Nc2ccncc2)ccc1Cl` gave STAT3 activator 57.4, PERK inh -1.4, STAT1 inh 22.3, STAT3 inh-1 56.0*, STAT3 inh-2 33.5, NFkB inh STAT3ct 11.5 and STAT1 inh STAT3c 17.0*.
`CC(C)C(=O)Nc1ccc(-c2nc3cccnc3o2)cc1` gave STAT3 activator 61.0, PERK inh -0.8, STAT1 inh -51.3, STAT3 inh-1 47.9*, STAT3 inh-2 14.7, NFkB inh STAT3ct -34.1 and STAT1 inh STAT3c -89.5.
